# Laboratory results taken from ChEMBL document CHEMBL1146946, “Synthesis of novel benzofuran isoxazolines as protein tyrosine phosphatase 1B inhibitors” (Bioorg Med Chem Lett, 2006).
# Experiments:
# [1] = molecular target: T1, Tyrosine-protein phosphatase non-receptor type 1 (Homo sapiens) (UniProt P18031); assay: Inhibition of PTP1B at 100 uM
# T1 sequence (whole entry): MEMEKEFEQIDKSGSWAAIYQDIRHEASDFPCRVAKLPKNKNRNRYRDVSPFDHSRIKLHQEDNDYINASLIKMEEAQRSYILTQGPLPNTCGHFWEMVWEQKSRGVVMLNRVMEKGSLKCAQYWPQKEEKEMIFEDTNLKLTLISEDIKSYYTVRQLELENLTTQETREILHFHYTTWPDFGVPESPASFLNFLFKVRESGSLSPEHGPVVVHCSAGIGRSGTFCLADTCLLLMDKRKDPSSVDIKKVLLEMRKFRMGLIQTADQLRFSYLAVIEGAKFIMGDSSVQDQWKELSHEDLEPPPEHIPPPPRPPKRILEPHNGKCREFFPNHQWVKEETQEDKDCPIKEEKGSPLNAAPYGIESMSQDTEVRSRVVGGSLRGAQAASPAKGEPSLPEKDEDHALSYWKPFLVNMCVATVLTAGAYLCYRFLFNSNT
# How it was run: (§1)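 Test compound preincubated 10 min with enzyme in the reaction system before residual phosphatase activity was read. Substrate was 10 mM p-nitrophenylphosphate in 50 mM HEPES pH 7.0 with 1 mM each of EDTA and DTT. The reaction was stopped with 0.1 N NaOH and absorbance read at 410 nm. No-enzyme blanks run in parallel corrected for non-enzymic hydrolysis.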
# [2] = molecular target: T2, Tyrosine-protein phosphatase non-receptor type 1 (Homo sapiens, UniProt P18031); assay: Inhibition of PTP1B; how it was run: as §1
# T2 sequence (P18031 whole entry): T1 sequence (whole entry)
# [3] = tested on: Rattus norvegicus; assay: Antihyperglycemic activity in Streptozotocin-induced diabetic rat at 100 mg/kg; type: functional
inhibition [1] [%],IC50 [2] [µM],Ki [2] [µM],Compound,inhibition in vivo at 100 mg/kg [3] [%]
22.5,227,45,COc1c(C2=NOC(c3ccccc3)C2)ccc2occc12 (stereo unspecified),–
49.1,150,27.5,COc1ccc(C2CC(c3ccc4occc4c3OC)=NO2)cc1 (stereo unspecified),–
18.5,199,72.5,COC(=O)C1C(c2ccc3occc3c2OC)=NOC1c1ccccc1 (stereo unspecified),–

# The next lines start with the molecule.
Compound,inhibition [1] [%],IC50 [2] [µM],Ki [2] [µM],inhibition in vivo at 100 mg/kg [3] [%]
COc1c(C2=NOC(c3ccccn3)C2)ccc2occc12 (stereo unspecified),17.4,–,–,–
COc1c(C2=NOC(c3ccccn3)C2)cc(OC)c2occc12 (stereo unspecified),18.4,–,–,–
COc1c(-c2ccccc2)oc2c(ccc3occc32)c1=O [KARANJIN],15.8,–,–,35
COc1c(C2=NOC(c3ccncc3)C2)ccc2occc12 (stereo unspecified),14.7,–,–,–
COc1ccc(C2CC(c3cc(OC)c4occc4c3OC)=NO2)cc1 (stereo unspecified),79.6,81,32,–
COc1c(C2=NOC(c3ccccc3)C2)cc(OC)c2occc12 (stereo unspecified),80.4,76,30,–
COc1c(C2=NOC(n3ccnc3)C2)ccc2occc12 (stereo unspecified),14.9,–,–,–
